High-throughput results deposited in PubChem BioAssay by Johns Hopkins Ion Channel Center.
Hits are enriched below; roughly 3.1% of the tested compounds scored in any of these assays.
hERG protect = shields human hERG channel from block by proarrhythmic agents; Q12809; CHO-hERG, FluxOR thallium flux, dofetilide IC70 present; activation (rescue from dofetilide block), less the hit threshold, % at 10 µM; 310,000 compounds, 0.51% hits; AID 1511;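 active means activation above the mean of controls blocked by dofetilide plus 5 SD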;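 further: thallium influx through hERG after potassium depolarization seen as dye fluorescence rise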
KCNK9 inh = blocks the human KCNK9 two-pore domain potassium channel. Q9NPC2. HEK293 KCNK9, FluxOR thallium flux fluorescence; hits give low values. B-score at 10 µM. 310,000 compounds, 1.2% hits. AID 488922;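 active means ratio B-score over 3 SD below the library mean, with starting fluorescence within 5 SD of its mean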;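 further: negative B-score means less thallium flux so channel inhibition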
KCNQ1 inh = inhibitors of human KCNQ1 potassium channel; P51787; CHO-K1 KCNQ1, FluxOR thallium flux fluorescence; hits give high values; B-score at 10 µM; 310,000 compounds, 1.3% hits; AID 2642;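 active means compounds whose thallium flux B-score, printed positive for inhibition, exceeds three library SD while starting fluorescence stays within three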;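 further: channel opened by potassium depolarization with thallium stimulus after 20 min compound exposure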
Target sequence (P51787 whole entry, looked up): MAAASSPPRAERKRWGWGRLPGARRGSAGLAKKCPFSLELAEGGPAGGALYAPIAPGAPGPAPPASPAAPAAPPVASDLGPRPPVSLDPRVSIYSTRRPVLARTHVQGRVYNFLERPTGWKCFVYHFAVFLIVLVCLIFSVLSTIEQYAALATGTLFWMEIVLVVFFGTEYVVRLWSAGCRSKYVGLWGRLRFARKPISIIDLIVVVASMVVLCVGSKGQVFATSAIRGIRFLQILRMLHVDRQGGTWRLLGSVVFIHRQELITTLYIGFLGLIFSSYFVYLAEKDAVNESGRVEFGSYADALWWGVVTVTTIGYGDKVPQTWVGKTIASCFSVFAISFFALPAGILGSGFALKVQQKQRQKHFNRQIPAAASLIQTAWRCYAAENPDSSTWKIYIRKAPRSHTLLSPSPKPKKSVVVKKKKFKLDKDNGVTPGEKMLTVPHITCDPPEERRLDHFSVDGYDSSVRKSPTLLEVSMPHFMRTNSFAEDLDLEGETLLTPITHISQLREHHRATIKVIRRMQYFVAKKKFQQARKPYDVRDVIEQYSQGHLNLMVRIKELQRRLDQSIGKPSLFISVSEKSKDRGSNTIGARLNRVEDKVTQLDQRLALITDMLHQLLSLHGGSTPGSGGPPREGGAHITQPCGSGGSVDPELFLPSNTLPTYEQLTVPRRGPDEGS
KCNQ1 act = human KCNQ1 channel potentiation or activation; B-score at 10 µM; 310,000 compounds, 0.35% hits; AID 2648; CHO-K1 KCNQ1, thallium flux FluxOR fluorescence; hits give high values; P51787;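 active means fluorescence ratio B-score, a plate-corrected score, at least three library SD, with initial intensity B-score within 5 SD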
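Doses: Single concentration per compound, DMSO matched to controls | Test system: KCNQ1-transfected CHO-K1 cells | Timing: 90 min dye loading and 20 min compound exposure, both at room temperature | Measured by: Kinetic FluxOR thallium fluorescence, 10-s 1-Hz baseline, 110-s post-stimulus read | Medium: Assay buffer with matched DMSO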
KCNK3 block = human KCNK3 channel inhibition, primary screen; O14649; CHO-KCNK3 thallium flux, FluxOR fluorescence; hits give low values; B-score at 10 µM; 340,000 compounds, 0.84% hits;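 active means B-score under library mean minus 4 SD, starting fluorescence ratio at most library mean plus 5 SD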;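 further: more negative B-score means stronger inhibition of thallium flux through KCNK3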
Starred values were filed as active, the others as inactive; i = inactive; . = not tested or not shown.

SMILES	hERG protect	KCNK9 inh	KCNQ1 inh	KCNQ1 act	KCNK3 block
COc1cccc(OCC(=O)Nc2cc(Cl)ccc2Oc2ccccc2)c1	-8	i	i	i	i
CN(C1CCCCC1)S(=O)(=O)c1ccc2c(c1)c(=O)c(C(=O)NCCCN1CCCC1)cn2C	-3	i	i	i	i
O=C(NCc1ccc2c(c1)OCO2)NC12CC3CC(CC(C3)C1)C2	4.9*	i	i	i	i
Cn1nc(C(F)(F)F)c2cc(NC(=O)OCc3ccc(C(C)(C)C)cc3)sc21	-12	i	7*	i	i
CSc1ccccc1NC(=O)CN(C)Cc1cccc(Cl)c1	-21	-7.2*	i	i	i
COC(=O)c1cc(NC(=O)c2cccc(C(F)(F)F)c2)c(=O)oc1C/C=N/OCc1cccc(Cl)c1Cl	-12	i	i	i	-11*
CCCCN(CCCC)c1nc(OC)nc(-n2nnc(C(C)=O)c2C)n1	-16	-6.6*	i	i	i
CCc1ccc(NC(=O)C(C)OC(=O)Cc2cc(OC)c(OC)c(OC)c2)cc1 (stereo unspecified)	.	.	.	.	-11*
CCN(CC)c1ccc(NC(=S)NC(=O)c2ccco2)cc1	53*	i	i	35*	i
O=C1c2cccnc2C(=O)N1Cc1ccc(S(=O)(=O)N2CCN(c3ccccc3)CC2)cc1	-2	i	i	i	i
COC(=O)c1ccc(C(=O)OC)c(NC(=O)CCS(=O)(=O)Cc2ccccc2)c1	0	i	i	i	i
CCOC(=O)c1ccc(Oc2cc(C)nc(SC)n2)cc1	5.5*	i	i	i	i
CN(C(=O)c1cccc(NC(=O)Cc2ccc(NC(=O)C3CCCN(C(=O)C4CCCC4)C3)cc2)c1)C1CC1 (stereo unspecified)	.	.	.	.	i
Cc1ccc(S(=O)(=O)N(C)C)cc1-n1c(SCC(=O)Nc2ccc(F)cc2Cl)nc2ccccc2c1=O	-7	-8*	i	i	i
N#CC(c1cccc(Cl)c1)c1ccc2c(C(F)(F)F)cc(C(F)(F)F)nc2n1 (stereo unspecified)	-5	i	i	76*	i
CCc1ccc(NC(=O)C(=O)NNC(=O)COc2cccc(OC)c2)cc1	7.2*	i	i	28*	i
C(=N\N1CCN(Cc2ccccc2)CC1)/c1ccc(-c2ccccc2)cc1	-8	i	i	i	i
Cc1ccccc1-c1nc(C#N)c(N2CCCCC2)o1	-3	i	i	i	i
Cc1cc(-c2ccccc2)nc(Nc2nc3c(C)cccc3c(=O)[nH]2)n1	.	.	.	.	i
CC(C)c1ccc(NC(=O)C(c2ccc3c(c2)OCO3)N2CCCCC2)cc1 (stereo unspecified)	-19	-7.4*	i	i	i
CC(C)CN(C(=O)COc1ccc(C(C)(C)C)cc1)C1CCS(=O)(=O)C1 (stereo unspecified)	-8	i	i	i	i
CCC12CN(S(=O)(=O)c3ccc(C)cc3)CC(CC)(CN(S(=O)(=O)c3ccc(C)cc3)C1)C2=O	-9	i	i	i	-9.1*
N#CC1=C(N)Oc2cc(O)c(Cl)cc2C1c1ccccc1F (stereo unspecified)	-46	i	14*	i	i
CCc1nc2ccccc2c(=O)n1NC(=O)c1c(O)c2ccccc2n(CC)c1=O	37*	i	i	i	i
CC(C(=O)NC(=O)NC1CCCCC1)N1CCN(c2ccc(O)cc2)CC1 (stereo unspecified)	.	.	.	.	i
SMILES	hERG protect	KCNK9 inh	KCNQ1 inh	KCNQ1 act	KCNK3 block
COCCn1c(=S)[nH]c2sc3c(c2c1=O)CCC(C)C3 (stereo unspecified)	27*	i	i	60*	i
CNC(=O)COC(=O)c1ccccc1C(=O)c1ccc(Cl)c([N+](=O)[O-])c1	-35	i	6*	i	i
O=C(Cc1nc2ccccc2[nH]1)c1cccc([N+](=O)[O-])c1	-16	i	8*	i	i
CN(Cc1nc(-c2ccc(Cl)cc2)no1)C(=O)c1ccc2c(c1)OCO2	-16	i	i	i	i
Cc1ccc(C(=O)N2CCN(S(=O)(=O)c3ccc(C(C)C)cc3)CC2)s1	-18	i	i	i	i
CCCc1cc(=O)n2[nH]c(-c3ccc(OC)cc3)nc2n1	-6	-7.8*	i	i	i
O=S(=O)(c1ccccc1)N1CCN(Cc2cc3c(cc2Br)OCCO3)CC1	.	.	.	.	i
CN1C(=O)CSC1=S	-6	i	i	i	i
CCOC(=O)C1=C(C)OC(N)=C(C#N)C1c1ccccc1 (stereo unspecified)	-18	i	i	i	i
CC(C)C(=O)N1CCN(c2c(Cl)cccc2[N+](=O)[O-])CC1	-8	i	i	i	i
CCn1c(SCC(=O)Nc2ccc(OC)cc2)nc2c(c1=O)SCC2	-11	i	i	i	i
CCOC(=O)C1CCN(C(=O)c2cccc(Cl)c2)CC1	-11	i	i	i	i
COc1ccc(Cl)cc1C(=O)NNC(=S)NC(=O)c1cc(-c2ccccc2)nc2ccccc12	-5	i	i	8*	i
CCc1ccc2nc(NC(=O)C3CCN(c4ncnc5sc(C)c(C)c45)CC3)sc2c1	.	.	.	.	i
Cc1sc2ncnc(N3CCN(CCOc4ccc(Cl)cc4)CC3)c2c1C	-14	i	11*	i	-11*
O=C(Nc1cccc(Cl)c1N1CCCC1)c1cc2ccccc2o1	-13	i	i	i	i
CSc1cccc(N2CC(C(=O)N3CCN(S(=O)(=O)c4ccccc4Cl)CC3)CC2=O)c1 (stereo unspecified)	.	.	.	.	i
O=C(C[C@H]1C/C=C\CC[C@@H](Cc2ccc(F)cc2)C(=O)OCCNC1=O)NCCO	.	.	.	.	i
CCOC(=O)c1ccc(Oc2nc(NC(C)(C)C)nc(N(C)C)n2)cc1	-2	i	i	27*	i
Oc1ccccc1CNCC12CC3CC(CC(C3)C1)C2	-4	i	i	i	i
Cc1ccc(C(=O)Sc2cccccc2=O)cc1	5.5*	i	i	15*	i
CCCN1C(=O)SC(CC(=O)Nc2ccccc2)C1=O (stereo unspecified)	8.6*	i	i	i	i
CC1(C)CCC(=O)N2CC[C@H]3C[C@H](OC(=O)Nc4ccccc4)C[C@@H]1[C@H]32	-5	i	i	i	i
COc1ccc(CC(=O)Nc2cc3oc4ccccc4c3cc2OC)cc1	-10	i	i	i	i
O=C(NCc1ccccc1)c1onc(CSc2ccc(F)cc2)c1C(=O)NCCCN1CCOCC1	-15	i	i	14*	i
